Experimental data: ChEMBL document CHEMBL1145189, “Synthesis and evaluation of S-acyl-2-thioethyl esters of modified nucleoside 5'-monophosphates as inhibitors of hepatitis C virus RNA replication” (J Med Chem, 2005)
Several values for one entry are separate records, joined by “and”; a condition that tells them apart may be missing. Equal values may be shown once. Blank lines part the entries; values can stand above or below the compound they belong to.

Key:
[1] = Effective concentration against hepatitis C virus RNA replication in a subgenomic bicistronic replicon in HBI10A cells; type: functional, cell-based; conditions: Homo sapiens
Outline: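 Stable Huh-7-derived HBI10A hepatoma line carrying a subgenomic bicistronic HCV replicon. Compound incubated with cells for 24 h. Relative replicon RNA then quantified by in situ ribonuclease protection assay.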

[2] = Cytotoxic concentration of compound in human HBI10A cells infected with hepatitis C virus in MTS assay; type: functional
Outline: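 MTS cytotoxicity run on samples parallel to the replicon assay, at the same time (24 h compound exposure). Cells plated at 2.0 × 10⁴/well and compound added next day at 2× in medium. Incubation at 37 °C, 5% CO₂. MTS reagent added for 1 h, then absorbance read at 490 nm.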

CHO [3] = test: Effect of compound (10000 uM) on growth of CHO cells measured as population doublings from the beginning of the experiment as percent of controls after 20 hr of treatment (harvested at 20h of treatment); type: functional, Cricetulus griseus
Outline: (§1)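 Exponentially growing CHO (clone WBL) monolayers treated for 20 h without S-9. DMSO stock diluted 100-fold into medium, giving 1% v/v DMSO as vehicle control. Cultures harvested at 20, 30 or 42 h after dosing. Growth expressed as population doublings from start of experiment as a percentage of controls.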

CHO [4] = test: Effect of compound (10000 uM) on growth of CHO cells measured as population doublings from the beginning of the experiment as percent of controls after 20 hr of treatment (harvested at 30h of treatment); type: functional, Cricetulus griseus; outline: as §1
CHO [5] = test: Effect of compound (10000 uM) on growth of CHO cells measured as population doublings from the beginning of the experiment as percent of controls after 20 hr of treatment (harvested at 42h of treatment); type: functional, Cricetulus griseus; outline: as §1
CHO [6] = test: Percent of CHO cells with chromosomal aberrations were determined at 10000 uM compound after 20 hr of treatment (harvested at 20h of treatment); type: functional, Cricetulus griseus
Outline: (§2)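 CHO (clone WBL) monolayers treated for 20 h without S-9, with DMSO stock diluted 100-fold into medium. Harvest at 20, 30 or 42 h after dosing; colcemid added 1–2 h before harvest for metaphase arrest. Cells fixed, and 200 cells scored per point for % aberrant cells. Points not scored where toxicity prevented it. Comparison against concurrent controls.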

CHO [7] = test: Percent of CHO cells with chromosomal aberrations were determined at 10000 uM compound after 20 hr of treatment (harvested at 30h of treatment); type: functional, Cricetulus griseus; outline: as §2
CHO [8] = test: Percent of CHO cells with chromosomal aberrations were determined at 10000 uM compound after 20 hr of treatment (harvested at 42h of treatment); type: functional, Cricetulus griseus; outline: as §2
[9] = Average intracellular Metabolism was measured in human HBI10A cells after 23 hr of incubation; type: functional
Outline: (§3)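 Radiolabeled 5-[³H] compound at 2 µM incubated with Huh-7 (passage 27) or HBI10A (passage 15) cells for 3 or 23 h. Cells extracted and analysed by ion pair reverse-phase HPLC. Triphosphate reported as pmol/million cells, with major metabolic byproducts noted. Averages of at least three separate experiments.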

Huh-7 [10] = test: Average intracellular Metabolism was measured in human Huh-7 cells after 3 h of incubation; type: functional; outline: as §3
[11] = Average intracellular Metabolism was measured in human HBI10A cells after 3 h of incubation; type: functional; outline: as §3
Huh-7 [12] = test: Average intracellular Metabolism was measured in human Huh-7 cells after 23 hr of incubation; type: functional; outline: as §3
CHO [13] = test: Effect of compound (550 uM) on growth of CHO cells measured as population doublings from the beginning of the experiment as percent of controls after 20 hr of treatment (harvested at 20h of treatment); type: functional, Cricetulus griseus; outline: as §1
CHO [14] = test: Effect of compound (550 uM) on growth of CHO cells measured as population doublings from the beginning of the experiment as percent of controls after 20 hr of treatment (harvested at 30h of treatment); type: functional, Cricetulus griseus; outline: as §1
CHO [15] = test: Effect of compound (550 uM) on growth of CHO cells measured as population doublings from the beginning of the experiment as percent of controls after 20 hr of treatment (harvested at 42h of treatment); type: functional, Cricetulus griseus; outline: as §1
CHO [16] = test: Effect of compound (700 uM) on growth of CHO cells measured as population doublings from the beginning of the experiment as percent of controls after 20 hr of treatment (harvested at 20h of treatment); type: functional, Cricetulus griseus; outline: as §1
CHO [17] = test: Effect of compound (700 uM) on growth of CHO cells measured as population doublings from the beginning of the experiment as percent of controls after 20 h of treatment (harvested at 30h of treatment); type: functional, Cricetulus griseus; outline: as §1
CHO [18] = test: Effect of compound (700 uM) on growth of CHO cells measured as population doublings from the beginning of the experiment as percent of controls after 20 hr of treatment (harvested at 42h of treatment); type: functional, Cricetulus griseus; outline: as §1
CHO [19] = test: Effect of compound (800 uM) on growth of CHO cells measured as population doublings from the beginning of the experiment as percent of controls after 20 hr of treatment (harvested at 20h of treatment); type: functional, Cricetulus griseus; outline: as §1
CHO [20] = test: Effect of compound (800 uM) on growth of CHO cells measured as population doublings from the beginning of the experiment as percent of controls after 20 hr of treatment (harvested at 30h of treatment); type: functional, Cricetulus griseus; outline: as §1
CHO [21] = test: Effect of compound (800 uM) on growth of CHO cells measured as population doublings from the beginning of the experiment as percent of controls after 20 hr of treatment (harvested at 42h of treatment); type: functional, Cricetulus griseus; outline: as §1
CHO [22] = test: Effect of compound (600 uM) on growth of CHO cells measured as population doublings from the beginning of the experiment as percent of controls after 20 hr of treatment (harvested at 20h of treatment); type: functional, Cricetulus griseus; outline: as §1
CHO [23] = test: Effect of compound (600 uM) on growth of CHO cells measured as population doublings from the beginning of the experiment as percent of controls after 20 hr of treatment (harvested at 30h of treatment); type: functional, Cricetulus griseus; outline: as §1
CHO [24] = test: Effect of compound (600 uM) on growth of CHO cells measured as population doublings from the beginning of the experiment as percent of controls after 20 hr of treatment (harvested at 42h of treatment); type: functional, Cricetulus griseus; outline: as §1
CHO [25] = test: Effect of compound (650 uM) on growth of CHO cells measured as population doublings from the beginning of the experiment as percent of controls after 20 hr of treatment (harvested at 20h of treatment); type: functional, Cricetulus griseus; outline: as §1
CHO [26] = test: Effect of compound (650 uM) on growth of CHO cells measured as population doublings from the beginning of the experiment as percent of controls after 20 hr of treatment (harvested at 30h of treatment); type: functional, Cricetulus griseus; outline: as §1
CHO [27] = test: Effect of compound (650 uM) on growth of CHO cells measured as population doublings from the beginning of the experiment as percent of controls after 20 hr of treatment (harvested at 42h of treatment); type: functional, Cricetulus griseus; outline: as §1
CHO [28] = test: Percent of CHO cells with chromosomal aberrations were determined at 550 uM compound after 20 hr of treatment (harvested at 20h of treatment); type: functional, Cricetulus griseus; outline: as §2
CHO [29] = test: Percent of CHO cells with chromosomal aberrations were determined at 550 uM compound after 20 hr of treatment (harvested at 30h of treatment); type: functional, Cricetulus griseus; outline: as §2
CHO [30] = test: Percent of CHO cells with chromosomal aberrations were determined at 600 uM compound after 20 hr of treatment (harvested at 20h of treatment); type: functional, Cricetulus griseus; outline: as §2
CHO [31] = test: Percent of CHO cells with chromosomal aberrations were determined at 600 uM compound after 20 hr of treatment (harvested at 30h of treatment); type: functional, Cricetulus griseus; outline: as §2
CHO [32] = test: Percent of CHO cells with chromosomal aberrations were determined at 600 uM compound after 20 hr of treatment (harvested at 42h of treatment); type: functional, Cricetulus griseus; outline: as §2
CHO [33] = test: Percent of CHO cells with chromosomal aberrations were determined at 650 uM compound after 20 hr of treatment (harvested at 30h of treatment); type: functional, Cricetulus griseus; outline: as §2
CHO [34] = test: Percent of CHO cells with chromosomal aberrations were determined at 700 uM compound after 20 hr of treatment (harvested at 42h of treatment); type: functional, Cricetulus griseus; outline: as §2
CHO [35] = test: Percent of CHO cells with chromosomal aberrations were determined at 650 uM compound after 20 hr of treatment (harvested at 20h of treatment); Not scored because of toxicity; type: functional, cell-based; conditions: Cricetulus griseus; outline: as §2
CHO [36] = test: Percent of CHO cells with chromosomal aberrations were determined at 700 uM compound after 20 hr of treatment (harvested at 20h of treatment); Not scored because of toxicity; type: functional, cell-based; conditions: Cricetulus griseus; outline: as §2
CHO [37] = test: Percent of CHO cells with chromosomal aberrations were determined at 700 uM compound after 20 h of treatment (harvested at 30h of treatment); Not scored because of toxicity; type: functional, cell-based; conditions: Cricetulus griseus; outline: as §2
CHO [38] = test: Percent of CHO cells with chromosomal aberrations were determined at 800 uM compound after 20 hr of treatment (harvested at 20h of treatment); Not scored because of toxicity; type: functional, cell-based; conditions: Cricetulus griseus; outline: as §2
CHO [39] = test: Percent of CHO cells with chromosomal aberrations were determined at 800 uM compound after 20 hr of treatment (harvested at 30h of treatment); Not scored because of toxicity; type: functional, cell-based; conditions: Cricetulus griseus; outline: as §2
CHO [40] = test: Percent of CHO cells with chromosomal aberrations were determined at 800 uM compound after 20 hr of treatment (harvested at 42h of treatment); Not scored because of toxicity; type: functional, cell-based; conditions: Cricetulus griseus; outline: as §2
[41] = Inhibitory concentration against hepatitis C virus NS5B-mediated RNA synthesis in HBI10A cells; type: functional, cell-based; conditions: Homo sapiens

SMILES: CC(C)(C)C(=O)SCCOP(=O)(OCCSC(=O)C(C)(C)C)OC[C@@H]1C[C@@H](O)[C@H](n2ccc3c(O)nc(N)nc32)O1
EC50 [1]: 7.2 µM
CC50 [2]: > 50 µM

SMILES: Nc1ccn([C@H]2CC[C@@H](CO)O2)c(=O)n1 [ZALCITABINE]
Growth (CHO [3]): 65%
Growth (CHO [4]): 101%
Growth (CHO [5]): 105%
Aberrant cells (CHO [6]): 9.5%
Aberrant cells (CHO [7]): 8%
Aberrant cells (CHO [8]): 3%

SMILES: CO[C@@H]1[C@H](O)[C@@H](COP(=O)(OCCSC(=O)C(C)(C)C)OCCSC(=O)C(C)(C)C)O[C@H]1n1cnc2c(O)nc(N)nc21
EC50 [1]: > 50 µM
CC50 [2]: > 50 µM

SMILES: CO[C@@H]1[C@H](O)[C@@H](CO)O[C@H]1n1cnc2c(O)nc(N)nc21
IC50 [41]: 1.2 µM
EC50 [1]: > 50 µM

More lines, main results first:

EC50 [1]: 3 µM
SMILES: CO[C@@H]1[C@H](O)[C@@H](COP(=O)(OCCSC(=O)C(C)(C)C)OCCSC(=O)C(C)(C)C)O[C@H]1n1ccc(N)nc1=O
Activity [9]: 5.8 pmol/million cells
Activity (Huh-7 [10]): 7.02 pmol/million cells
Activity [11]: 15.9 pmol/million cells
Activity (Huh-7 [12]): 1.88 pmol/million cells
Growth (CHO [13]): 59%
Growth (CHO [14]): 82%
Growth (CHO [15]): 95%
Growth (CHO [16]): 21%
Growth (CHO [17]): 6%
Growth (CHO [18]): 47%
Growth (CHO [19]): 6%
Growth (CHO [20]): 0%
Growth (CHO [21]): 0%
CC50 [2]: > 100 µM
Growth (CHO [22]): 51%
Growth (CHO [23]): 57%
Growth (CHO [24]): 88%
Growth (CHO [25]): 27%
Growth (CHO [26]): 46%
Growth (CHO [27]): 90%
Aberrant cells (CHO [28]): 0%
Aberrant cells (CHO [29]): 3.5%
Aberrant cells (CHO [30]): 2%
Aberrant cells (CHO [31]): 1.5%
Aberrant cells (CHO [32]): 1.5%
Aberrant cells (CHO [33]): 4.5% and 3%
Aberrant cells (CHO [34]): 3.5%
Aberrant cells (CHO [35]): Not scored
Aberrant cells (CHO [36]): Not scored
Aberrant cells (CHO [37]): Not scored
Aberrant cells (CHO [38]): Not scored
Aberrant cells (CHO [39]): Not scored
Aberrant cells (CHO [40]): Not scored

EC50 [1]: 1.4 µM
SMILES: CC(C)(C)C(=O)SCCOP(=O)(OCCSC(=O)C(C)(C)C)OC[C@@H]1C[C@@H](O)[C@H](n2ccc(N)nc2=O)O1
CC50 [2]: > 100 µM
